The values that follow come from ChEMBL document CHEMBL1133018, “Deltorphin II analogues with 6-hydroxy-2-aminotetralin-2-carboxylic acid in position 1” (J Med Chem, 2000).

*1 amine or outer side, *2 acyl side, *3 side chain or, on linkers, in order; H or OH if unused. Where a SMILES comes first, the peptide text is derived from it. [ ]: non-standard residue; d: D form. X1 = O=C([C@@]1(N[*:1])CCc2cc(O)ccc2C1)[*:2]; X2 = O=C([C@]1(N[*:1])CCc2cc(O)ccc2C1)[*:2]

One assay addresses Mu-type opioid receptor (Cavia porcellus, UniProt P97266). The assay can be described thus: inhibitory concentration for inhibition of electrically induced smooth muscle contractions of GPI (guinea pig ileum) myenteric-plexus-longitudinal muscle strips. In kind it is functional, tissue-based. In short, it runs like this:
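Longitudinal muscle-myenteric plexus strips from ileum of male guinea pigs (400-600 g), electrically stimulated under standard conditions. IC50 taken as 50% inhibition of twitch, mean ± SEM of 4-6 measurements. Where no IC50 was reached, % inhibition is given at 10^-6 or 10^-5 M (n = 4).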

Assay [1] has as its target T1, Delta-type opioid receptor (Rattus norvegicus, UniProt P33533). The experiment in a line: Binding affinities against Opioid receptor delta 1 of rat brain using [3H]p-Cl-Phe4-DPDPE as radioligand. A digest of the protocol:
(§1)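 Wistar rat brain (minus cerebellum) membranes, 300-500 µg protein, 50 mM Tris-HCl pH 7.4. Displacement of [3H]pClPhe4-DPDPE (0.8 nM, 25 °C, 90 min) or [3H]Ile5,6-deltorphin II (0.5 nM, 35 °C, 45 min). Filtration, scintillation counting. Nonspecific binding defined with 10 µM naloxone. Ki as mean ± SEM of 3-5 runs in duplicate; Hill slopes also fitted.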

For assay [2], the species on record is Rattus norvegicus. The experiment in a line: Stimulation of [35S]GTP-gamma-S, binding at the concentration of 1 uM. In kind it is functional. A digest of the protocol:
(§2)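 Rat frontal cortex crude membranes, 10 µg protein, in 50 mM Tris-HCl with 1 mM EGTA, 3 mM MgCl2, 100 mM NaCl. Incubated with 30 µM GDP and 0.05 nM [35S]GTPγS, 1 h at 30 °C. Nonspecific binding taken with 10 µM unlabeled GTPγS. Filtered and counted. Stimulation expressed as % of specific binding, mean ± SEM of three triplicate experiments.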
A general note: Binding of GTPγS marks nucleotide exchange on a G protein.

Assay [3] deals with T1, Delta-type opioid receptor. The assay can be described thus: Binding affinities against delta 2 opioid receptor of rat brain using [3H]Ile5,6-deltorphin II as radioligand. A digest of the protocol: as §1
In assay [4] the target is Mu-type opioid receptor (Rattus norvegicus) (UniProt P33535).
The target in assay [5] is Delta-type opioid receptor (Rattus norvegicus) (UniProt P33533).
The target is the same in assay [6]. The source holds these as a separate data set.
For assay [7], the species on record is Rattus norvegicus. The assay can be described thus: Stimulation of [35S]GTP-gamma-S, binding at the concentration of 0.1 uM. In kind it is functional. A digest of the protocol: as §2
Assay [8] deals with Mu-type opioid receptor (Rattus norvegicus) (UniProt P33535). The source holds these as a separate data set.
Assay [9] has as its target Delta-type opioid receptor (Rattus norvegicus) (UniProt P33533). This is another data set of the same source.

T1 sequence (P33533 whole entry): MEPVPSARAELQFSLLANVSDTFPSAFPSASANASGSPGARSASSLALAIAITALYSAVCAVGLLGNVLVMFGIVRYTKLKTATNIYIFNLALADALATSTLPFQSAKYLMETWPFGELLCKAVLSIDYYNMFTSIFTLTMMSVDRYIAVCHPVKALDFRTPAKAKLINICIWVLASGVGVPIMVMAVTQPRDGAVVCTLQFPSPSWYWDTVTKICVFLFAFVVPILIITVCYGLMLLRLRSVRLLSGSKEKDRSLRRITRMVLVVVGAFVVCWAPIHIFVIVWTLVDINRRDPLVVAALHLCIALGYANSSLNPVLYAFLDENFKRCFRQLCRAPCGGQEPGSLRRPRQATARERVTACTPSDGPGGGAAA
Delta-type opioid receptor (Rattus norvegicus), sequence (P33533 whole entry): as above
Mu-type opioid receptor, sequence (P97266 whole entry): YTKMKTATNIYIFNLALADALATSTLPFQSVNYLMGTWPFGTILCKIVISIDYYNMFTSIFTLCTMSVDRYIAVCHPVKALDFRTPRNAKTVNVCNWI
Mu-type opioid receptor (Rattus norvegicus), sequence (P33535 whole entry, looked up): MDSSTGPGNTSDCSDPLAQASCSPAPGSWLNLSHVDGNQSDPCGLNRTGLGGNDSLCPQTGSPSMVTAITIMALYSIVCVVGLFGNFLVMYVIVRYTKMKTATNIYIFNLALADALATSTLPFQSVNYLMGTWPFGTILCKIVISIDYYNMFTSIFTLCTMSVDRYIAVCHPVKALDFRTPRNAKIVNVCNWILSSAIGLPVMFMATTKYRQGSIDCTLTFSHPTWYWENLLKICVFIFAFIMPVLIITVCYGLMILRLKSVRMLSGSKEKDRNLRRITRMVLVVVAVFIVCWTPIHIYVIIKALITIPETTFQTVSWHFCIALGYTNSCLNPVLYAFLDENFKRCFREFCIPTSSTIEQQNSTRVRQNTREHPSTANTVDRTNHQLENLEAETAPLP

For the molecule `CC[C@H](C)[C@H](NC(=O)[C@H](CCC(=O)O)NC(=O)[C@H](Cc1ccccc1)NC(=O)[C@H](C)NC(=O)[C@]1(N)CCc2cc(O)ccc2C1)C(=O)N[C@H](C(=O)NCC(N)=O)[C@@H](C)CC` (H-[X2]AFEIIG-NH2), the IC50 (usually the midpoint of a concentration-inhibition curve) at Mu-type opioid receptor was more than 10000 nM. The Ki – broadly, a measure of affinity in units of concentration, obtained from inhibition or displacement – was found to be 0.94 nM in assay [1] and 1 nM in [3]. In the assay listed under Rattus norvegicus [2], this molecule yielded a Stimulation of 136.9%. Besides, the values for the Hill coefficient in assay [4], in assay [5] and in assay [6] were -1.09, -0.42 and -0.5, respectively.

`CC[C@H](C)[C@H](NC(=O)[C@H](CCC(=O)O)NC(=O)[C@H](Cc1ccccc1)NC(=O)[C@H](C)NC(=O)[C@@]1(N)CCc2cc(O)ccc2C1)C(=O)N[C@H](C(=O)NCC(N)=O)[C@@H](C)CC` (H-[X1]AFEIIG-NH2) showed an IC50 at Mu-type opioid receptor of 5130 nM. For the same molecule, the Ki amounted to 0.16 nM in [1] and 0.34 nM in assay [3]. In the assay listed under Rattus norvegicus [7], the Stimulation was 155%. Moreover, the Hill coefficient (in general, the slope factor of the fitted curve) in assay [8] is -1.01; in [9], -0.34; in [6], -0.69.
